Values after ≈ are worked out from the molar mass of the structure shown.
Key:
Staphylococcus aureus [1] = experiment: Antibacterial activity against methicillin-resistant Staphylococcus aureus ATCC 43300 after 24 hrs; assay type: functional; conditions: ATCC 43300, 24 h
How it was run: (§1)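 Broth microdilution in MHB. Overnight cultures grown at 37 °C with shaking, diluted 40-fold and grown 2−3 h to mid-log, then added at a final 5 × 10^5 CFU/mL. Compounds in 2-fold serial dilution, final 0.015−32 μg/mL, in duplicate. Incubated 24 h at 37 °C. MIC read visually as the lowest concentration with no visible growth. Vancomycin, daptomycin and colistin served as controls.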

Staphylococcus aureus [2] = experiment: Antibacterial activity against glycopeptide-intermediate Staphylococcus aureus NRSA-NRS 17 after 24 hrs; assay type: functional; conditions: NRSA-NRS 17, 24 h
How it was run: as §1, with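 “cultures” for “cultures grown”, “at” for “at a”, “series,” for “serial dilution,”, “as” for “as the”, “colistin” for “colistin served”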

Staphylococcus aureus [3] = experiment: Antibacterial activity against methicillin-resistant and glycopeptide-intermediate Staphylococcus aureus NRSA-NRS 1 after 24 hrs; assay type: functional; conditions: NRSA-NRS 1, 24 h; how it was run: as §1
Streptococcus pneumoniae = experiment: Antibacterial activity against multidrug-resistant Streptococcus pneumoniae ATCC 700677 after 24 hrs; assay type: functional; conditions: ATCC 700677, 24 h; how it was run: as §1
Enterococcus faecalis = experiment: Antibacterial activity against Enterococcus faecalis clinical isolate expressing VanA after 24 hrs; assay type: functional; how it was run: as §1
Enterococcus faecium = experiment: Antibacterial activity against multidrug-resistant Enterococcus faecium ATCC 51559 expressing VanA after 24 hrs; assay type: functional; conditions: ATCC 51559, 24 h; how it was run: as §1
Escherichia coli = experiment: Antibacterial activity against Escherichia coli ATCC 25922 after 24 hrs; assay type: functional
How it was run: as §1, with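 “cultures” for “cultures grown”, “at” for “at a”, “series,” for “serial dilution,”, “as” for “as the”, “colistin” for “colistin served”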

HEK293 = experiment: Cytotoxicity against human HEK293 cells after 24 hrs; assay type: cell-based; conditions: HEK293, 24 h
How it was run: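 HEK293 cells seeded at 3000/well in DMEM with 10% FBS, attached 24 h at 37 °C, 5% CO2. Compounds from 1.28 mg/mL DMSO stock in 1:3 serial dilutions, final DMSO 1%, 24 h exposure. Resazurin 10 μM added for 2 h; fluorescence ex/em 560/590 nm. Four replicates; viability normalised to 1% DMSO and negative controls. Tamoxifen positive control.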

| Molecule | MIC (Staphylococcus aureus [1]) | MIC (Staphylococcus aureus [2]) | MIC (Staphylococcus aureus [3]) | MIC (Streptococcus pneumoniae) | MIC (Enterococcus faecalis) | MIC (Enterococcus faecium) | MIC (Escherichia coli; ATCC 25922, 24 h) | IC50 (HEK293) | MIC (Escherichia coli) |
| --- | --- | --- | --- | --- | --- | --- | --- | --- | --- |
| COc1cc(C(=O)/C=C/c2cc(O)ccc2O)c(O)c2c1OC(C)(CCC=C(C)C)C=C2 (stereo not drawn) | 32 µg/mL (≈ 73.3 µM) | > 32 µg/mL | 32 µg/mL (≈ 73.3 µM) | 32 µg/mL (≈ 73.3 µM) | 16 µg/mL (≈ 36.7 µM) | 32 µg/mL (≈ 73.3 µM) | > 32 µg/mL | 21 µM | – |
| CCCCCCCCCC(=O)N[C@@H](Cc1c[nH]c2ccccc12)C(=O)N[C@H](CC(N)=O)C(=O)N[C@@H](CC(=O)O)C(=O)N[C@@H]1C(=O)NCC(=O)N[C@@H](CCCN)C(=O)N[C@@H](CC(=O)O)C(=O)N[C@H](C)C(=O)N[C@@H](CC(=O)O)C(=O)NCC(=O)N[C@H](CO)C(=O)N[C@@H]([C@H](C)CC(=O)O)C(=O)N[C@@H](CC(=O)c2ccccc2N)C(=O)O[C@@H]1C | 1.2 µg/mL (≈ 0.74 µM) | 8 µg/mL (≈ 4.94 µM) | 16 µg/mL (≈ 9.87 µM) | 2 µg/mL (≈ 1.23 µM) | 8 µg/mL (≈ 4.94 µM) | 16 µg/mL (≈ 9.87 µM) | – | – | – |
| CN[C@H](CC(C)C)C(=O)N[C@H]1C(=O)N[C@@H](CC(N)=O)C(=O)N[C@H]2C(=O)N[C@H]3C(=O)N[C@H](C(=O)N[C@H](C(=O)O)c4cc(O)cc(O)c4-c4cc3ccc4O)[C@H](O)c3ccc(c(Cl)c3)Oc3cc2cc(c3O[C@@H]2O[C@H](CO)[C@@H](O)[C@H](O)[C@H]2O[C@H]2C[C@](C)(N)[C@H](O)[C@H](C)O2)Oc2ccc(cc2Cl)[C@H]1O [VANCOMYCIN] | – | 8 µg/mL (≈ 5.52 µM) | 8 µg/mL (≈ 5.52 µM) | 2 µg/mL (≈ 1.38 µM) | > 32 µg/mL | > 32 µg/mL | – | – | – |
| COc1cc(C(=O)/C=C/c2cccc(O)c2O)c(O)c2c1OC(C)(CCC=C(C)C)C=C2 (stereo not drawn) | 32 µg/mL (≈ 73.3 µM) | > 32 µg/mL | 32 µg/mL (≈ 73.3 µM) | 32 µg/mL (≈ 73.3 µM) | 16 µg/mL (≈ 36.7 µM) | 32 µg/mL (≈ 73.3 µM) | > 32 µg/mL | 37 µM | – |
| COLISTIN | – | – | – | – | – | – | – | – | 0.25 µg/mL |

From ChEMBL document CHEMBL3600305, “Flemingin-Type Prenylated Chalcones from the Sarawak Rainforest Plant Desmodium congestum” (J Nat Prod, 2015)
